The M2OR odorant receptor database

Target: T1, OR10S1 (Homo sapiens) (UniProt Q8NGN2)
T1 sequence (whole entry): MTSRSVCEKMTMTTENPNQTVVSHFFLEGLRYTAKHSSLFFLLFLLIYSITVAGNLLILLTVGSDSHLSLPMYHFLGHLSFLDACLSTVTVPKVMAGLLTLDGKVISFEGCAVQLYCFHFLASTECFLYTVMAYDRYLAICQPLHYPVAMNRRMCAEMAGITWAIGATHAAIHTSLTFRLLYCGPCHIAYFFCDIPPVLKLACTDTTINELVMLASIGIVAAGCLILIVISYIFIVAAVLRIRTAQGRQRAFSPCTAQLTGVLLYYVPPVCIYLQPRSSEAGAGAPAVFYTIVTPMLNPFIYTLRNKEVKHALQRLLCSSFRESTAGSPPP
Conditions: stereoisomer not certain
Summary of the method: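 Each receptor–molecule pair is labelled responsive or non-responsive (inactive) according to whether the original authors judged the measured signal statistically different from baseline. The data were taken from the main text and supplementary material of published papers and checked for typos and inconsistencies. Assay methods differed by source, with transient luciferase assays in mammalian cell lines being common.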
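Further: active if original authors judged signal statistically different from baseline.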

| SMILES | odorant receptor agonist call |
| --- | --- |
| CCCCCCCCCCCCCCCC(=O)OC | inactive |
| CCCO | inactive |
| CCCCCCCCCCCCCCC(=O)O | inactive |
| CCCCCCCCCCCCCC(=O)OC | inactive |
| CCCCCCCCCCCCCCCC(=O)OCC | inactive |
| CCCCCCCCCCCCCCCCCC(=O)[O-].[H+] | inactive |
| CC(=O)O | inactive |
| CC(C)=CCCC(C)=CCO | active |
| CCCCCCCCCCCC(=O)OC | inactive |
| CC(C=O)Cc1ccc(C(C)(C)C)cc1 (stereo unspecified) | active |
| Cc1ccc(C(C)C)cc1 | inactive |
| CC(O)C(=O)[O-].[H+] (stereo unspecified) | inactive |
| CCCCCCCC(=O)OCC | inactive |
| CCCCC(=O)C(C)=O | inactive |
| CCCCCCCCCCCCO | active |
| CCCCCCCCCCCCCCCC(=O)[O-].[H+] | inactive |
| COc1ccc2[nH]cc(CCNC(C)=O)c2c1 | inactive |
| O=c1ccc2ccccc2o1 | inactive |
| CCCCCCCC(=O)OC | inactive |
| CCCCCCCCCCCCCC(=O)O | inactive |
| C=C(C)C1CC=C(C)CC1 (stereo unspecified) | inactive |
| CC1=CCC2CC1C2(C)C (stereo unspecified) | inactive |
| CC(C)=CCCC(C)=CCCC(C)=CCO | inactive |
| CCC(O)CC | inactive |
| CCCCCCCCCCCCCCCCCC(=O)OCC | inactive |
| C=C1CCC2CC1C2(C)C (stereo unspecified) | inactive |
